Data set [1] concerns Mus musculus. Kind of data set: Evaluated in vivo for maximum tolerated dose (MTD/4) using MXT mouse mammary adenocarcinoma model.
Data set [2] has as its system Mus musculus. Kind of data set: Evaluated in vivo for maximum tolerated dose (MTD/16) using MXT mouse mammary adenocarcinoma model ( ineffective). It is filed as ADME, organism-based. In short, it runs like this: (§1)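 MXT-HS hormone-sensitive mammary adenocarcinoma maintained by monthly s.c. transplantation in 6-week-old female B6D2F1 mice. Doses are set as fractions of the MTD. Drugs given i.p.; ETO and DOX 9 times, the quinolone 20 times. Nine mice per group. Tumor area (mm2) is the product of the two largest perpendicular caliper diameters, measured weekly. Mean ± SEM; Mann-Whitney test.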

In data set [3] the test system is Mus musculus. Nature of the data set: Evaluated in vivo for maximum tolerated dose (MTD/8) using MXT mouse mammary adenocarcinoma model.
Data set [4] relates to Mus musculus. Kind of data set: Evaluated in vivo for maximum tolerated dose (MTD/2) using MXT mouse mammary adenocarcinoma model ( highly toxic).
Data set [5] has as its system Mus musculus. Nature of the data set: Evaluated in vivo for maximum tolerated dose (MTD/2) using MXT mouse mammary adenocarcinoma model. It is filed as functional. In short, it runs like this:
as §1

The test system of data set [6] is Mus musculus. Kind of data set: Evaluated in vivo for maximum tolerated dose (MTD/8) using MXT mouse mammary adenocarcinoma model. Type of data set: functional. In short, it runs like this: as §1
Data set [7] concerns Mus musculus. Nature of the data set: Evaluated in vivo for maximum tolerated dose (MTD/4) using MXT mouse mammary adenocarcinoma model. It is filed as functional. The method, boiled down:
as §1

The test system of data set [8] is Mus musculus. Nature of the data set: Evaluated in vivo for maximum tolerated dose (MTD16) using MXT mouse mammary adenocarcinoma model. Type of data set: functional. In short, it runs like this: as §1
Data set [9] relates to T-24. Kind of data set: Cytotoxicity against T24 bladder cell lines using MTT colorimetric assay. It is filed as functional, cell-based. The note with it: Homo sapiens. In short, it runs like this: (§2)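 Human tumour lines from ATCC were grown at 37 °C in sealed dishes in MEM with 5% FCS. Cells were seeded at 40000 cells/mL in 96-well plates and left 24 h to plate. Each drug was then tested at six concentrations from 10^-5 to 10^-9 M. Growth was read by colorimetric MTT assay.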

For data set [10], the system named is J82. Nature of the data set: Cytotoxicity against J82 bladder cell lines using MTT colorimetric assay at 1x 10 E-5. It is filed as functional, cell-based. The settings on record: Homo sapiens. In short, it runs like this: as §2
A short description of data set [11]: Evaluated in vivo for maximum tolerated dose and found to be nontoxic. It is filed as ADME, organism-based.
The subject of data set [12] is T47D. Nature of the data set: Cytotoxicity against Breast cancer cell line T-47D using MTT colorimetric assay. Type of data set: functional, cell-based. The note with it: Homo sapiens. In short, it runs like this: as §2
In data set [13] the test system is A549. Kind of data set: Cytotoxicity against A549 nonsmall lung cell line using MTT colorimetric assay. It is filed as functional, cell-based. The settings on record: Homo sapiens. In short, it runs like this:
as §2

Data set [14] has as its system U-87 MG. Kind of data set: Cytotoxicity against U-87 MG glioblastomas using MTT colorimetric assay. Type of data set: functional, cell-based, U-87MG ATCC. The settings on record: Homo sapiens. The method, boiled down:
as §2

For data set [15], the system named is A-427. Kind of data set: Cytotoxicity against A-427 nonsmall lung cell line using MTT colorimetric assay. Type of data set: functional, cell-based. The note with it: Homo sapiens. The method, boiled down: as §2
Data set [16] concerns PC-3. Kind of data set: Cytotoxicity against prostate cell line PC-3 using MTT colorimetric assay. It is filed as functional, cell-based. The settings on record: Homo sapiens. The method, boiled down:
as §2

In data set [17] the test system is MCF7. Nature of the data set: Cytotoxicity against Breast cancer cell line MCF-7 using MTT colorimetric assay. Type of data set: functional, cell-based. The settings on record: Homo sapiens. The method, boiled down:
as §2

Data set [18] has as its system A 172. Kind of data set: Cytotoxicity against A-172 glioblastomas using MTT colorimetric assay. Type of data set: functional, cell-based. The note with it: Homo sapiens. The method, boiled down:
as §2

Data set [19] deals with U373 MG. Nature of the data set: Cytotoxicity against U-373 MG glioblastomas using MTT colorimetric assay. The settings on record: Homo sapiens. It is filed as functional, cell-based, U-373MG ATCC. The method, boiled down: as §2
In data set [20] the test system is LoVo. Nature of the data set: Cytotoxicity measured on LoVo colon cell line using MTT colorimetric assay. It is filed as functional, cell-based. The settings on record: Homo sapiens. In short, it runs like this: as §2
The subject of data set [21] is HCT-15. Nature of the data set: Cytotoxicity against HCT-15 colon cell line using MTT colorimetric assay. It is filed as functional, cell-based. The note with it: Homo sapiens. In short, it runs like this:
as §2

The structures appear in SMILES notation.

`COc1cc([C@@H]2c3cc4c(cc3[C@@H](O[C@@H]3O[C@@H]5CO[C@@H](C)O[C@H]5[C@H](O)[C@H]3O)[C@H]3COC(=O)[C@H]23)OCO4)cc(OC)c1O` [ETOPOSIDE]: the MTD/4 in [1] stood at 20 mg/kg. Besides, the MTD/16 in [2] is 5 mg/kg. Further, in [3], the MTD/8 turned out to be 10 mg/kg. The molecule also returned an MTD/2 in data set [4] of 40 mg/kg.
With `COc1cccc2c1C(=O)c1c(O)c3c(c(O)c1C2=O)C[C@@](O)(C(=O)CO)C[C@@H]3O[C@H]1C[C@H](N)[C@H](O)[C@H](C)O1` [DOXORUBICIN], in data set [5], the MTD/2 was 5 mg/kg. The same molecule gave an MTD/8 in [6] of 1.25 mg/kg. Further, the MTD/4 in data set [7] was determined as 2.5 mg/kg. In data set [8], this molecule showed an MTD/16 of 0.63 mg/kg.
In the case of `COc1ccc(-c2cc3c(OC)cc(OC)cc3n(CCC(=O)OCc3ccccc3)c2=O)cc1`, the IC50 in [9], in data set [10], in data set [12], in data set [13], in [14] and in data set [15] was > 10 µM in each case. Besides, the IC50 in data set [16], in data set [17], in [18], in [19], in data set [20] and in data set [21] was > 10 µM throughout. This molecule registered an MTD in [11] of 160 mg/kg.

Values taken from ChEMBL document CHEMBL1135464, “3-Aryl-2-quinolone derivatives: synthesis and characterization of in vitro and in vivo antitumor effects with emphasis on a new therapeutical target connected with cell migration” (J Med Chem, 2002).
